The results in this text go back to PubChem BioAssay.

The nature of experiment [1]: SK-BR-3 cell growth inhibitors, pilot screen, 24 h, human (AID 572;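 active means viability at or below 10% of carrier control in both of two separate runs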;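 further: compound exposure lasted between 18 and 24 h rather than exactly 24 h; 100% = carrier-treated control wells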). The conditions noted are these: SK-BR-3 viability, CellTiter-Glo luminescence, at 10 µM, stronger effect = lower value. A general note: Cellular ATP, detected with luciferase, serves as a proxy for viable cell number.
Experiment [2] can be described thus: HUVEC growth inhibition – cell-based, human, primary screen (AID 575;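 active means viability at or below 30% in both replicate assays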;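 further: 100% = median of untreated cell wells with 0.1% DMSO on each plate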). The note with it: HUVEC proliferation, CellTiter-Glo luminescence, 72 h; at 10 µM; stronger effect = lower value. In outline:
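Test system: primary human umbilical vein endothelial cells. Quantity: 1250 cells/well. Compound: single 10 µM dose, 0.1% DMSO, from 5x medium stock. Timing: 72 h treatment at 37 °C. Detection: ATP-based CellTiter-Glo luminescent read. Benchmarks: vehicle and MePR control wells. Format: 384-well plates coated with collagen.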

A short description of experiment [3]: growth inhibitors of H69AR lung tumor, primary screen, human, duplicate replicates (AID 580).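 Further: 100% = mean luminescence of untreated wells and 0% = no signal.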 The note with it: H69AR lung tumor cells viability, ATP luminescence, 72 h; at 10 µM; stronger effect = lower value.
Experiment [4] is described as follows: reversal of MRP1-mediated doxorubicin resistance, pilot screen, H69AR cells, doxorubicin co-treatment (AID 601;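 active means viability loss from added drug above about 55%, and viability with drug at most 40%, in both replicates, limit read from the data, passing the limit was not always enough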). The note with it: CellTiter-Glo, 72 h, at 10 µM; for differential viability (reversal): stronger effect = higher value.
Experiment [5] in a line: 384-well plate pilot, post-Golgi transport modulator project, inhibition of yeast transport mutant growth (AID 636; in the data active means inhibition above about 31%). The conditions noted are these: absorbance 615 nm, about 18 h, stronger effect = higher value.
Experiment [6] in a line: growth suppression of yeast trafficking mutant, preliminary HTS, modulators of trafficking downstream of Golgi apparatus project, 1536-format plate, OD 615 nm (AID 637; in the data active means inhibition above about 30%). The note with it: yeast transport mutant growth, absorbance 615 nm, 18 h; stronger effect = higher value.
Setting [7] is: H69AR cells + 2 uM doxorubicin, measured here: viability with 2 uM doxorubicin, stronger effect = lower value.
Where [8] appears, read: H69AR cells, compound alone cytotoxicity.

Each structure is given as a SMILES string. The source made the active and inactive calls.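 How the source made its calls, unless noted: active means viability at or under a set limit in both replicates, limit being median viability minus 3 SD (cut at about 48% in these data, passing the limit was not always enough); inconclusive means at or under the limit in just one replicate; inactive means at or above the limit in both replicates.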

In general, viability refers to a read-out of living cells in per cent, often relative to untreated cells. As usually defined, the inhibition is the relative decrease from the control value, in per cent. `Cc1nn(C)cc1C1C2=C(CC(C)(C)CC2=O)OC2=C1C(=O)CC(C)(C)C2`: the viability was 74% (inactive) in experiment [1]; 110% (inactive) in experiment [2]; 89.8% (inactive) in experiment [3]; 95.6% in experiment [4] (setting [7]); 89.8% in experiment [4] (setting [8]). For the same molecule, the differential viability (reversal) in experiment [4] (H69AR cells + 2 uM doxorubicin) was -5.79% (inactive). The inhibition in experiment [5] was -6.62% (inactive); in experiment [6] it was 0.18% (inactive).
For the molecule `Cc1ccc(-c2nn[nH]n2)cc1`, the viability in experiment [1] was 109% (inactive); in experiment [2], 112% (inactive); in experiment [3], 107% (inactive); in experiment [4] (setting [7]) it was 111%; in experiment [4] (setting [8]), 107%. Further, the differential viability (reversal) in experiment [4] (H69AR cells + 2 uM doxorubicin) was -4.72% (inactive). Also, the inhibition is -4.79% (inactive) in experiment [5] and 2.18% (inactive) in experiment [6].
For `CC(C)OC(=O)c1cc(NC(=O)C2C3CCC(O3)C2C(=O)O)cc(C(=O)OC(C)C)c1` (centres undefined), the viability in experiment [1] was 106% (inactive); in experiment [2], 88.1% (inactive); in experiment [3], 92.9% (inactive); in experiment [4] (setting [7]), 89.9%; in experiment [4] (setting [8]), 92.9%. In addition, the differential viability (reversal) in experiment [4] (H69AR cells + 2 uM doxorubicin) is 3.01% (inactive). The inhibition was -7.81% (inactive) in experiment [5] and -1.09% (inactive) in experiment [6].
Turning to `FC(F)Oc1cccc2cccnc12`, the viability in experiment [1] was 89% (inactive); in experiment [2], 111% (inactive); in experiment [3], 94% (inactive); in experiment [4] (setting [7]) it was 84.9%; in experiment [4] (setting [8]), 94%. Further, the differential viability (reversal) in experiment [4] (H69AR cells + 2 uM doxorubicin) is 9.04% (inactive). The inhibition in experiment [5] was -3.33% (inactive); in experiment [6], -0.55% (inactive).
Regarding `COc1ccc(C)cc1C(=O)CCC(=O)Nc1ccccc1N1CCOCC1`, the viability is 90% (inactive) in experiment [1]; 54% (inactive) in experiment [2]; 1.36% (active) in experiment [3]; 2.85% in experiment [4] (setting [7]); 1.36% in experiment [4] (setting [8]). The differential viability (reversal) in experiment [4] (H69AR cells + 2 uM doxorubicin) was -1.5% (inactive). For the same molecule, the inhibition in experiment [5] was -6.27% (inactive); in experiment [6] it was 1.31% (inactive).
For the molecule `CC(=O)OC1CSc2nc3ccccc3n2C1` (centres undefined), the viability in experiment [1] was 84% (inactive); in experiment [2], 111% (inactive); in experiment [3], 93.4% (inactive); in experiment [4] (setting [7]), 85.9%; in experiment [4] (setting [8]), 93.4%. Moreover, the differential viability (reversal) in experiment [4] (H69AR cells + 2 uM doxorubicin) was 7.46% (inactive). Further, the inhibition in experiment [5] is -8.11% (inactive); in experiment [6], 3.45% (inactive).
For `Cc1cc(C(=O)N2CCCc3ccccc32)no1`, the viability was 98% (inactive) in experiment [1]; 102% (inactive) in experiment [2]; 105% (inactive) in experiment [3]; 90.3% in experiment [4] (setting [7]); 105% in experiment [4] (setting [8]). In experiment [4] (H69AR cells + 2 uM doxorubicin), the differential viability (reversal) was 14.4% (inactive). Also, the figures for the inhibition in experiment [5] and in experiment [6] were -2.27% (inactive) and 1.27% (inactive), respectively.
Turning to `CCCc1nc(NCc2ccncc2)c2nnn(Cc3ccccc3F)c2n1`, the viability in experiment [1] is 99% (inactive); in experiment [2] it was 107% (inactive); in experiment [3] it was 54.5% (inactive); in experiment [4] (setting [7]) it was 45.9%; in experiment [4] (setting [8]), 54.5%. In experiment [4] (H69AR cells + 2 uM doxorubicin), the differential viability (reversal) was 8.61% (inactive). Moreover, the results for the inhibition in experiment [5] and in experiment [6] were -1.37% (inactive) and -3.39% (inactive), respectively.
For `COc1cc(C2Oc3cc(C4Oc5cc(O)cc(O)c5C(=O)C4O)ccc3OC2CO)ccc1O` (centres undefined), the viability was 106% (inactive) in experiment [1]; 85.7% (inactive) in experiment [2]; 97.4% (inactive) in experiment [3]; 93.2% in experiment [4] (setting [7]); 97.4% in experiment [4] (setting [8]). In addition, the differential viability (reversal) in experiment [4] (H69AR cells + 2 uM doxorubicin) was 4.15% (inactive). In addition, the inhibition in experiment [5] is 1.3% (inactive); in experiment [6], -3.5% (inactive).
Regarding `CC(=O)c1ccc(N2CCN(C(=O)c3cc(C)on3)CC2)cc1`, the viability is 100% (inactive) in experiment [1]; 97.7% (inactive) in experiment [2]; 111% (inactive) in experiment [3]; 98.9% in experiment [4] (setting [7]); 111% in experiment [4] (setting [8]). In addition, in experiment [4] (H69AR cells + 2 uM doxorubicin), the differential viability (reversal) was 12.4% (inactive). For the same molecule, the inhibition in experiment [5] is -6.99% (inactive); in experiment [6], -3.82% (inactive).
For the molecule `O=C(Cc1cccs1)N(c1ccccc1)C1C=CS(=O)(=O)C1` (centres undefined), the viability was 118% (inactive) in experiment [1]; 107% (inactive) in experiment [2]; 106% (inactive) in experiment [3]; 76.7% in experiment [4] (setting [7]); 106% in experiment [4] (setting [8]). In experiment [4] (H69AR cells + 2 uM doxorubicin), the differential viability (reversal) is 28.9% (inactive). Moreover, the inhibition was -3.07% (inactive) in experiment [5] and -1.64% (inactive) in experiment [6].
As for `c1coc(-c2nnc(-c3cccs3)o2)c1`, the viability in experiment [1] is 106% (inactive); in experiment [2], 110% (inactive); in experiment [3], 102% (inactive); in experiment [4] (setting [7]), 87.9%; in experiment [4] (setting [8]) it was 102%. For the same molecule, in experiment [4] (H69AR cells + 2 uM doxorubicin), the differential viability (reversal) is 14% (inactive). Also, the inhibition was -5.33% (inactive) in experiment [5] and 0% (inactive) in experiment [6].
For `Cn1c(-c2ccc(F)cc2)cnc1SCC(=O)Nc1ccccc1N1CCOCC1`, the viability in experiment [1] is 94% (inactive); in experiment [2], 103% (inactive); in experiment [3], 102% (inactive); in experiment [4] (setting [7]), 88.8%; in experiment [4] (setting [8]), 102%. Also, in experiment [4] (H69AR cells + 2 uM doxorubicin), the differential viability (reversal) is 12.9% (inactive). In addition, the inhibition was -7.57% (inactive) in experiment [5] and -4.55% (inactive) in experiment [6].
As to `O=C(Nc1ccccc1)N(CCCN1CCOCC1)Cc1cc2cc3c(cc2[nH]c1=O)OCCO3`, the viability in experiment [1] is 96% (inactive); in experiment [2] it was 82.3% (inactive); in experiment [3], 67.6% (inactive); in experiment [4] (setting [7]), 64.9%; in experiment [4] (setting [8]), 67.6%. The differential viability (reversal) in experiment [4] (H69AR cells + 2 uM doxorubicin) is 2.71% (inactive). In addition, the inhibition in experiment [5] is 2.13% (inactive); in experiment [6] it was 3.45% (inactive).
On to `CCOCCCn1c(=NC(C)=O)c(C(=O)OCC)cc2c(=O)n3ccccc3nc21`, for which the viability in experiment [1] was 82% (inactive); in experiment [2] it was 108% (inactive); in experiment [3], 90.5% (inactive); in experiment [4] (setting [7]), 47.4%; in experiment [4] (setting [8]) it was 90.5%. Further, the differential viability (reversal) in experiment [4] (H69AR cells + 2 uM doxorubicin) is 43.1% (inactive). For the same molecule, the results for the inhibition in experiment [5] and in experiment [6] were -0.68% (inactive) and 2% (inactive), respectively.
Turning to `CC1=C(C(=O)N2CCOCC2)C(c2ccccc2F)C2=C(CCCC2=O)N1` (centres undefined), the viability was 110% (inactive) in experiment [1]; 104% (inactive) in experiment [2]; 98.8% (inactive) in experiment [3]; 101% in experiment [4] (setting [7]); 98.8% in experiment [4] (setting [8]). For the same molecule, the differential viability (reversal) in experiment [4] (H69AR cells + 2 uM doxorubicin) is -2.68% (inactive). The inhibition in experiment [5] was -2.88% (inactive); in experiment [6], 0.91% (inactive).
As for `CC(=O)OC(C)C[N+](C)(C)C` (centres undefined), the viability was 103% (inactive) in experiment [1]; 86.7% (inactive) in experiment [2]; 104% (inactive) in experiment [3]; 89.3% in experiment [4] (setting [7]); 104% in experiment [4] (setting [8]). In addition, the differential viability (reversal) in experiment [4] (H69AR cells + 2 uM doxorubicin) was 14.9% (inactive). For the same molecule, the results for the inhibition in experiment [5] and in experiment [6] were -5.97% (inactive) and 3.5% (inactive), respectively.
Take `Cc1cc(NC(=O)CSc2nc(C3CC3)nc3sc4c(c23)CCC(C)C4)no1` (centres undefined): the viability in experiment [1] was 90% (inactive); in experiment [2] it was 108% (inactive); in experiment [3], 102% (inactive); in experiment [4] (setting [7]) it was 86.4%; in experiment [4] (setting [8]), 102%. The differential viability (reversal) in experiment [4] (H69AR cells + 2 uM doxorubicin) was 15.6% (inactive). In addition, the inhibition in experiment [5] was -5.2% (inactive); in experiment [6], -0.18% (inactive).
